From ChEMBL document CHEMBL1135657, “Novel dual inhibitors of AChE and MAO derived from hydroxy aminoindan and phenethylamine as potential treatment for Alzheimer's disease” (J Med Chem, 2002)

Columns and labels:
[1] = target: T1, Amine oxidase [flavin-containing] A (Rattus norvegicus, UniProt P21396); assay: In vitro inhibitory concentration against Monoamine oxidase A of rat brain homogenates; value ranges from 9-52; assay type: tissue-based
T1 sequence (P21396 whole entry): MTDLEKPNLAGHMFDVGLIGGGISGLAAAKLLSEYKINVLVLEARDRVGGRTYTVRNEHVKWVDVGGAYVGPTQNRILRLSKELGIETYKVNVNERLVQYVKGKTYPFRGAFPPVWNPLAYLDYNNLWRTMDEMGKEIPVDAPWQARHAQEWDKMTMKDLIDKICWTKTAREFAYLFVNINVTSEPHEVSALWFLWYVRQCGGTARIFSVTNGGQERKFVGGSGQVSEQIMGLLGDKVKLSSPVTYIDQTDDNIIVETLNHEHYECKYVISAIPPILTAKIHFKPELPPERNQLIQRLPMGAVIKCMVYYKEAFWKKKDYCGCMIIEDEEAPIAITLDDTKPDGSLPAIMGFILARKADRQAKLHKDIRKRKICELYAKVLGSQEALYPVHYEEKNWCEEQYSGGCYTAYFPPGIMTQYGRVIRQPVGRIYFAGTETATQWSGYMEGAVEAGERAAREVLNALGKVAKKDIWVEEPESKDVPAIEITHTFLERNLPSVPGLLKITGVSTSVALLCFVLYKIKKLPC

[2] = target: T2, Acetylcholinesterase (Homo sapiens, UniProt P22303); assay: In vitro inhibitory concentration against purified Acetylcholinesterase of human erythrocytes; value ranges from 0.12-0.41
[3] = target: T3, Amine oxidase [flavin-containing] B (Rattus norvegicus, UniProt P19643); assay: In vitro inhibitory concentration against Monoamine oxidase B of rat brain homogenates; assay type: tissue-based
T3 sequence (P19643 whole entry): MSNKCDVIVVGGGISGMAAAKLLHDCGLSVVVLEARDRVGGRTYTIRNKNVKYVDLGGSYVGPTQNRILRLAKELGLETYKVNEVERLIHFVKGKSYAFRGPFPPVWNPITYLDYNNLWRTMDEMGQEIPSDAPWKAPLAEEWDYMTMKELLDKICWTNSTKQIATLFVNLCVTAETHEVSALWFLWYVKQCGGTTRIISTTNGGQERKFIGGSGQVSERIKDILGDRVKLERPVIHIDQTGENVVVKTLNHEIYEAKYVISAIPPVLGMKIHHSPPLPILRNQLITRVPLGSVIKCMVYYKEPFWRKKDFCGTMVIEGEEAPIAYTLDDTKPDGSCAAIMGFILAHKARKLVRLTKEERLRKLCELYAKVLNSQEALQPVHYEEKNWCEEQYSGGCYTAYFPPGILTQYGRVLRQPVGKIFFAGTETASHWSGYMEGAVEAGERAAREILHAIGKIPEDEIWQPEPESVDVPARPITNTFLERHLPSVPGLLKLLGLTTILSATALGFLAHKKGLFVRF

[4] = Pseudo-first order rate constant for carbamoylation of ACHE at 50 (uM) concentration; assay type: ADME
Outline: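 Human erythrocyte AChE, same Ellman conditions: 200 µM […], 60 min preincubation at 37 °C, 0.1 M phosphate pH 7.4. Progressive inhibition followed at 4-5 inhibitor concentrations. Pseudo-first-order k_obs (min⁻¹) derived per concentration; apparent bimolecular carbamylation constant k_i calculated from these.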

[5] = Pseudo-first order rate constant for carbamoylation of ACHE at 10 (uM) concentration; assay type: ADME
Outline: (§1)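 Human erythrocyte AChE, Ellman method with 200 µM […] substrate, 0.1 M phosphate buffer pH 7.4, 37 °C. Progressive inhibition followed at 4–5 inhibitor concentrations. Pseudo-first-order carbamylation rate constants k_obs (min⁻¹) derived as per Bar-On et al. and reported ±SEM. Apparent bimolecular rate constant k_i calculated from these.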

[6] = Pseudo-first order rate constant for carbamoylation of ACHE at 2.5(uM) concentration; assay type: ADME; outline: as §1
[7] = target: T1, Amine oxidase [flavin-containing] A; assay: In vitro inhibitory concentration against Monoamine oxidase A of rat brain homogenates; value ranges from 8-43; assay type: tissue-based
[8] = target: T4, Butyrylcholinesterase (Equus caballus, UniProt Q9N1N9); assay: In vitro inhibitory concentration against Butyrylcholinesterase of horse serum; value ranges from 0.64-0.89
[9] = Pseudo-first order rate constant for carbamoylation of ACHE at 5 (uM) concentration; assay type: ADME; outline: as §1
[10] = target: T2, Acetylcholinesterase; assay: In vitro inhibitory concentration against purified Acetylcholinesterase of human erythrocytes; value ranges from 2.36-4.22
[11] = Bimolecular rate constant for carbamoylation of ACHE; assay type: ADME
Outline: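 Human erythrocyte AChE preincubated with inhibitor at 37 °C in 0.1 M phosphate buffer, pH 7.4, under Ellman conditions with 200 µM […]. Pseudo-first-order rate constants (k_obs) for progressive inhibition were obtained at 4-5 inhibitor concentrations. The apparent bimolecular carbamylation constant k_i was calculated from these.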

[12] = Pseudo-first order rate constant for carbamoylation of ACHE at 20 (uM) concentration; assay type: ADME; outline: as §1
[13] = target: T3, Amine oxidase [flavin-containing] B; assay: In vitro inhibitory concentration against Monoamine oxidase B of rat brain homogenates; value ranges from 0.8-2.9; assay type: tissue-based
[14] = Pseudo-first order rate constant for carbamoylation of ACHE at 40 (uM) concentration; assay type: ADME; outline: as §1
[15] = target: T2, Acetylcholinesterase; assay: In vitro inhibitory concentration against purified Acetylcholinesterase of human erythrocytes; value ranges from 0.44-0.49
[16] = target: T4, Butyrylcholinesterase; assay: In vitro inhibitory concentration against Butyrylcholinesterase of horse serum; value ranges from 10.7-43.7
Outline: (§2)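 Ellman assay followed, with 200 µM butyrylthiocholine as substrate. Runs were in triplicate with four-point dose-response curves. IC50 and fiducial limits came from log concentration versus % inhibition.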

[17] = target: T2, Acetylcholinesterase; assay: In vitro inhibitory concentration against purified Acetylcholinesterase of human erythrocytes; value ranges from 252-806
[18] = target: T4, Butyrylcholinesterase; assay: In vitro inhibitory concentration against Butyrylcholinesterase of horse serum; value ranges from 0.70-0.92; outline: as §2
[19] = target: T2, Acetylcholinesterase
[20] = target: T2, Acetylcholinesterase; remark: listed apart in the source
[21] = target: T4, Butyrylcholinesterase; assay: In vitro inhibitory concentration against Butyrylcholinesterase of horse serum; value ranges from 7.65-13.2; outline: as §2
[22] = target: T2, Acetylcholinesterase; assay: In vitro inhibitory concentration against purified Acetylcholinesterase of human erythrocytes; value ranges from […]-[…]
[23] = target: T1, Amine oxidase [flavin-containing] A; assay: In vitro inhibitory concentration against Monoamine oxidase A of rat brain homogenates 47-101; assay type: tissue-based
[24] = target: T1, Amine oxidase [flavin-containing] A; assay: In vitro inhibitory concentration against Monoamine oxidase A of rat brain homogenates; value ranges from 5.6-11.1; assay type: tissue-based
[25] = target: T4, Butyrylcholinesterase; assay: In vitro inhibitory concentration against Butyrylcholinesterase of horse serum; value ranges from 0.038-0.064; outline: as §2
[26] = target: T2, Acetylcholinesterase; assay: In vitro inhibitory concentration against purified Acetylcholinesterase of human erythrocytes; value ranges from 0.025-0.027
[27] = target: T1, Amine oxidase [flavin-containing] A; assay: In vitro inhibitory concentration against Monoamine oxidase A of rat brain homogenates; value ranges from 5.6-19.6; assay type: tissue-based
[28] = target: T2, Acetylcholinesterase; assay: In vitro inhibitory concentration against purified Acetylcholinesterase of human erythrocytes; value ranges from 0.012-0.014
[29] = target: T1, Amine oxidase [flavin-containing] A; assay: biochemical; assay type: tissue-based, Brain
[30] = target: T2, Acetylcholinesterase; assay: In vitro inhibitory concentration against purified Acetylcholinesterase of human erythrocytes; value ranges from 8.99-49.4
[31] = target: T4, Butyrylcholinesterase; assay: In vitro inhibitory concentration against Butyrylcholinesterase of horse serum; value ranges from 0.76-4.2; outline: as §2
[32] = target: T2, Acetylcholinesterase; remark: listed apart in the source
[33] = target: T3, Amine oxidase [flavin-containing] B; assay: In vitro inhibitory concentration against Monoamine oxidase B of rat brain homogenates; value ranges from 80.-92
[34] = target: T1, Amine oxidase [flavin-containing] A; assay: In vitro inhibitory concentration against Monoamine oxidase A of rat brain homogenates; value ranges from 0.22-0.29; assay type: tissue-based
[35] = target: T1, Amine oxidase [flavin-containing] A; assay: In vitro inhibitory concentration against Monoamine oxidase A of rat brain homogenates; value ranges from 30-230; assay type: tissue-based
[36] = target: T4, Butyrylcholinesterase; assay: In vitro inhibitory concentration against Butyrylcholinesterase of horse serum; value ranges from 0.34-1.03; outline: as §2

T2 sequence (P22303 whole entry): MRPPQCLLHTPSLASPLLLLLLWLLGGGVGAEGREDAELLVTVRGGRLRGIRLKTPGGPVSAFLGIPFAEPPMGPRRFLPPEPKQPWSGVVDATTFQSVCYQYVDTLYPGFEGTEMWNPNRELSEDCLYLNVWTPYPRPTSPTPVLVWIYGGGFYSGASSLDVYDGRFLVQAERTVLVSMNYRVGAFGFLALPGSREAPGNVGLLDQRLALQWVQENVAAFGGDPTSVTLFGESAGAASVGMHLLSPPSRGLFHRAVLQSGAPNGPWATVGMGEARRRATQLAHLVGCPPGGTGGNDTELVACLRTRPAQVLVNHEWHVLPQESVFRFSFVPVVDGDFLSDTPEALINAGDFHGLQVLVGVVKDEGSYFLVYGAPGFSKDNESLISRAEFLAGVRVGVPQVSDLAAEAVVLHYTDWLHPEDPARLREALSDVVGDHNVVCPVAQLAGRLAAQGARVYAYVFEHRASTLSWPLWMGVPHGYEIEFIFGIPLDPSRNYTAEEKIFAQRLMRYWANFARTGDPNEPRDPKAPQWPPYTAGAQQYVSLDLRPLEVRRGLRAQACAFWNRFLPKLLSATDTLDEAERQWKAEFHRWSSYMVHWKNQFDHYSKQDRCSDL
T4 sequence (Q9N1N9 whole entry): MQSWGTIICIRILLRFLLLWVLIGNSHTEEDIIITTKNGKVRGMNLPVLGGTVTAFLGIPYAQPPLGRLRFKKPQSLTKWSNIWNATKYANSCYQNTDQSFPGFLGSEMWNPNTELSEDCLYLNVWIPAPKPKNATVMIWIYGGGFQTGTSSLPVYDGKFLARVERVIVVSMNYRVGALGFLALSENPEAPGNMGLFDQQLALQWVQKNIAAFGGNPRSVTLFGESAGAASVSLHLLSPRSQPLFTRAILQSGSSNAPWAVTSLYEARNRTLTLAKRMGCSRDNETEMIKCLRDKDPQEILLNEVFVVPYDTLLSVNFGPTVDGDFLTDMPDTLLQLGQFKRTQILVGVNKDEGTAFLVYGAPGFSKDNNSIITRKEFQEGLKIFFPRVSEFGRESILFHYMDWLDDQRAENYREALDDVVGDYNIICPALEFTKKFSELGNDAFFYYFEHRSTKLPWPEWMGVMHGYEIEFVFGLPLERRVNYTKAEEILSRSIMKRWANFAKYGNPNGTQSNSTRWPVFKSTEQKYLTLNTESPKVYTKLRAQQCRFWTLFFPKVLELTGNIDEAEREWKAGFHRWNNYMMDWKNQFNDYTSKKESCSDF

## CNCCc1cccc(OC(=O)N(C)C)c1
[1]
  IC50: 22 µM
[2]
  IC50: 0.28 µM
[3]
  IC50: > 1000 µM

## C#CCN(C)C(C)Cc1cccc(OC(=O)N(C)CCCCCC)c1 (stereo not given)
[4]
  K obs: 63 min⁻¹
[5]
  K obs: 23 min⁻¹
[6]
  K obs: 14 min⁻¹
[7]
  IC50: 20 µM
[8]
  IC50: 0.72 µM
[9]
  K obs: 15 min⁻¹
[10]
  IC50: 3.06 µM
[11]
  Bimolecular carbamoylation rate constant (ki): 17.25 M⁻¹ s⁻¹
[12]
  K obs: 30 min⁻¹
[13]
  IC50: 1.5 µM
[14]
  K obs: 55 min⁻¹

## CN(C)C(=O)Oc1cccc2c1C(N)CC2 (stereo not given)
[15]
  IC50: 0.46 µM

## C#CCN(C)C1CCc2cccc(OC(=O)N(C)CC)c21 (stereo not given)
[16]
  IC50: 20 µM
[17]
  IC50: 439 µM

## C#CCN(C)C1CCc2c(OC(=O)N(C)CC)cccc21 (stereo not given)
[18]
  IC50: 0.79 µM
[19]
  IC50: 14.9 µM

## CCN(C)C(=O)Oc1cccc2c1C(N)CC2 (stereo not given)
[20]
  IC50: 10.5 µM
[3]
  IC50: > 1000 µM

## COc1ccc(N(C)C(=O)Oc2ccc3c(c2)C(N)CC3)cc1 (stereo not given)
[21]
  IC50: 9.91 µM
[22]
  IC50: 0.3 µM

## C#CCNC1CCc2ccc(OC(=O)NCCC)cc21 (stereo not given)
[23]
  IC50: 69 µM

## CCN(C)C(=O)Oc1cccc2c1CCC2N (stereo not given)
[24]
  IC50: 7.9 µM
[25]
  IC50: 0.054 µM
[3]
  IC50: > 1000 µM
[26]
  IC50: 0.026 µM

## CN(C)C(=O)Oc1cccc2c1CCC2N(C)C (stereo not given)
[27]
  IC50: 10 µM
[3]
  IC50: > 1000 µM
[28]
  IC50: 0.013 µM

## CCN(C)C(=O)Oc1ccc2c(c1)C(N)CC2 (stereo not given)
[29]
  IC50: 12.9 µM
[3]
  IC50: > 1000 µM
[30]
  IC50: 19 µM
[31]
  IC50: 1.9 µM

## C#CCNC1CCc2c(OC(=O)N(C)C)cccc21 (stereo not given)
[32]
  IC50: 0.053 µM
[33]
  IC50: 86 µM
[34]
  IC50: 0.26 µM

## CN(C)C(=O)Oc1ccc2c(c1)C(N)CC2 (stereo not given)
[35]
  IC50: 80 µM
[36]
  IC50: 0.63 µM
